Reference: ChEMBL document CHEMBL1135743 (J Med Chem, 2002)

Experiments:
Adenosine receptor A2a [1] = molecular target: T1, Adenosine receptor A2a (Homo sapiens, UniProt P29274); test: Ability to displace [3H]- ZM-241385 from CHO cell membrane expressing the human Adenosine A2A receptor at a concentration of 10 uM; type: cell membranes
[2] = molecular target: T2, Adenosine receptor A1 (Homo sapiens) (UniProt P30542); test: Ability to displace [3H]- DPCPX from CHO cell membrane expressing the human Adenosine A1 receptor at a concentration of 10 uM; type: cell membranes
T2 sequence (whole entry): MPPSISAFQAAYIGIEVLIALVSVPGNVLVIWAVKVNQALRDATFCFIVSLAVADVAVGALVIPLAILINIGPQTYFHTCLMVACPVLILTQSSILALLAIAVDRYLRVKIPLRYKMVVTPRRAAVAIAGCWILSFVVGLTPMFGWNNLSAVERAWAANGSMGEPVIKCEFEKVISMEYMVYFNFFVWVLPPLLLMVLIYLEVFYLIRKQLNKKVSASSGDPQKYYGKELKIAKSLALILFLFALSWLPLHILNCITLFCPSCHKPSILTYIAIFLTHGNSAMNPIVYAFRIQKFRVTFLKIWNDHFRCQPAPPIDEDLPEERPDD

Adenosine receptor A3 = molecular target: T3, Adenosine receptor A3 (Homo sapiens, UniProt P0DMS8); test: Ability to displace [125I]- AB-MECA from HEK 293 cell membrane expressing the human Adenosine A3 receptor; type: cell membranes, HEK293
T3 sequence (P0DMS8 whole entry): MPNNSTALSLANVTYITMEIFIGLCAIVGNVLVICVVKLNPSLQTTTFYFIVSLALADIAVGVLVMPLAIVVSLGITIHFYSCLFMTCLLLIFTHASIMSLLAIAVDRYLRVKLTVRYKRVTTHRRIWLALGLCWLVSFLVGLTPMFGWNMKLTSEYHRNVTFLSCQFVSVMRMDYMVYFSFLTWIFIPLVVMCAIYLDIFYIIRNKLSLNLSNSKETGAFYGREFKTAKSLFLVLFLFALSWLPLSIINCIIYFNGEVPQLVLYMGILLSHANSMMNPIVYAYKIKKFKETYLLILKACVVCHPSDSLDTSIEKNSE

Adenosine receptor A1 = molecular target: T4, Adenosine receptor A1 (Homo sapiens, UniProt P30542); test: Displacement of [3H]DPCPX from CHO cell membrane expressing human Adenosine A1 receptor; type: cell membranes
T4 sequence (P30542 whole entry): T2 sequence (whole entry)

Adenosine receptor A2a [3] = molecular target: T1, Adenosine receptor A2a; test: Displacement of [3H]ZM-241,385 from CHO cell membrane expressing human Adenosine A2A receptor; type: cell membranes
Summary of the method: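 Membranes from CHO cells expressing human A2A, with adenosine deaminase 2 IU/mL added. Incubation used 2.0 nM (final) [3H]ZM241385 in 50 mM Tris/HCl pH 7.4 for 2 h at 25 °C. Nonspecific binding was set with 100 µM CPA. GF/B filtration, four ice-cold washes, scintillation counting. Ligands were dissolved in DMSO stocks.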

[4] = molecular target: T5, Adenosine receptor A3 (Homo sapiens) (UniProt P0DMS8); test: Displacement of [125I]AB-MECA from HEK293 cell membrane expressing human Adenosine A3 receptor at 10 uM; type: cell membranes
T5 sequence (whole entry): T3 sequence (P0DMS8 whole entry)

[5] = molecular target: T2, Adenosine receptor A1 (Homo sapiens); test: Displacement of [3H]- DPCPX from CHO cell membrane expressing human Adenosine A1 receptor; type: cell membranes
Summary of the method: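 Membranes from CHO cells stably expressing human A1, resuspended in 50 mM Tris/HCl pH 7.4 with adenosine deaminase 2 IU/mL. Incubated with 1.6 nM (final) [3H]DPCPX in 50 mM Tris/HCl pH 7.4 for 1 h at 25 °C. Nonspecific binding was set with 10 µM CPA. Filtration over GF/B, three ice-cold washes, then liquid scintillation counting. Ligand stocks were in DMSO.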

Adenosine receptor A2a [6] = molecular target: T1, Adenosine receptor A2a; test: Displace [3H]ZM-241385 from CHO cell membrane expressing human Adenosine A2A receptor at 10 uM; type: cell membranes
[7] = molecular target: T2, Adenosine receptor A1 (Homo sapiens); test: Displacement of [3H]DPCPX from CHO cell membrane expressing human Adenosine A1 receptor at 10 uM; type: cell membranes

T1 sequence (P29274 whole entry): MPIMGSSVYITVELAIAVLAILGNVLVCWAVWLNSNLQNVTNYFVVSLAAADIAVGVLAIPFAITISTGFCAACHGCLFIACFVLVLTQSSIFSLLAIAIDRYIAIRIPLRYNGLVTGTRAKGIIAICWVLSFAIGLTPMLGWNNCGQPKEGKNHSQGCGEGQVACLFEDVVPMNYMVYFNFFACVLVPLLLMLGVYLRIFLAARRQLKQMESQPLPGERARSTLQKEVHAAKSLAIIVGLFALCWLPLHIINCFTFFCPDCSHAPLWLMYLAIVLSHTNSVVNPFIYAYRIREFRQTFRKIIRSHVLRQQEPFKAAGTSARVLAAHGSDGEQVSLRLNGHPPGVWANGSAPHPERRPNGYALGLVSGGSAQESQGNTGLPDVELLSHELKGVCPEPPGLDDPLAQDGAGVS

Row | Displacement (Adenosine receptor A2a [1]) [%] | Displacement [2] [%] | Ki (Adenosine receptor A3) [nM] | Ki (Adenosine receptor A1) [nM] | Ki (Adenosine receptor A2a [3]) [nM] | Structure (SMILES) | further results
1 | 16 | 25 | 213 | – | – | COc1ccc(Cn2c(=O)c3c(nc4ccccn43)n(Cc3ccccc3)c2=O)cc1 | –
2 | – | – | 5 | 42 | 161 | C=CCn1c(=O)c2c(nc3ccccn32)n(Cc2ccccc2)c1=O | –
3 | 10 | 49 | 210 | – | – | COc1ccn2c(c1)nc1c2c(=O)[nH]c(=O)n1Cc1ccccc1 | –
4 | 23 | 53 | 555 | – | – | CC(C)(C)c1ccn2c(c1)nc1c2c(=O)[nH]c(=O)n1Cc1ccccc1 | –
5 | – | – | 36 | 325 | 584 | CCn1c(=O)c2c(nc3ccccn32)n(Cc2ccccc2)c1=O | –
6 | – | 40.9 | 4.2 | – | 242 | O=c1c2c(nc3ccccn32)n(Cc2ccccc2)c(=O)n1CC1CC1 | –
7 | – | 20 | 77 | – | 25800 | O=c1c2c(nc3ccccn32)n(Cc2ccccc2)c(=O)n1Cc1ccccc1 | –
8 | 44 | – | 10 | 179 | – | CCCn1c(=O)c2c(nc3cc(OC)ccn32)n(Cc2ccccc2)c1=O | –
9 | 32 | 47 | 370 | – | – | O=c1[nH]c(=O)n(Cc2ccccc2)c2nc3ccccn3c12 | –
10 | 8 | 25 | – | – | – | CCCn1c(=O)c2c(nc3cc(-c4ccccc4)ccn32)n(Cc2ccccc2)c1=O | –
11 | 40 | – | 6.3 | 28 | – | CC(C)Cn1c(=O)c2c(nc3ccccn32)n(Cc2ccccc2)c1=O | –
12 | 35 | 44 | 68 | – | – | CCCn1c(=O)c2c(nc3ccccn32)n(Cc2cccc(C)c2)c1=O | –
13 | 11 | 7 | – | – | – | NCCCn1c(=O)c2c(nc3ccccn32)n(Cc2ccccc2)c1=O | Displacement [4]: 6%
14 | 40 | – | 8.3 | 83 | – | CCCn1c(=O)c2c(nc3ccccn32)n(Cc2ccc(OC)cc2)c1=O | –
15 | 22 | – | 114 | – | – | O=c1c2c(nc3ccccn32)n(Cc2ccccc2)c(=O)n1CC1CCCCC1 | Displacement [5]: 21%
16 | – | – | 1130 | – | – | COC(=O)/C=C/Cn1c(=O)c2c(nc3ccccn32)n(Cc2ccccc2)c1=O | Displacement (Adenosine receptor A2a [6]): 12%; Displacement [7]: 1%
17 | – | – | – | – | 119 | CCCn1c(=O)c2c(nc3ccccn32)n(Cc2ccccc2)c1=O | –
18 | – | – | 950 | 1460 | 385 | CCCn1c(=O)c2c(nc3cc(C(C)(C)C)ccn32)n(Cc2ccccc2)c1=O | –
19 | – | – | 14 | 124 | 96 | C#CCn1c(=O)c2c(nc3ccccn32)n(Cc2ccccc2)c1=O | –
20 | 0 | 11 | 200 | – | – | O=c1[nH]c(=O)n(Cc2ccccc2)c2nc3cc(-c4ccccc4)ccn3c12 | –
21 | – | – | 3020 | 2100 | – | CCCn1c(=O)c2c(nc3ccccn32)n(C)c1=O | Displacement (Adenosine receptor A2a [6]): 49%
